# A selection follows.
# Apaf-1 act – human Apaf-1 activation. Apaf-1 apoptosome caspase-3 activation, DEVD-Rh110 fluorescence; hits give low values. actives 0.31% (n = 330,000). activity change, negative = activation, % at 20 µM;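 active = activity change at or below -40% at 20 µM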
# Target sequence (O14727 whole entry, looked up): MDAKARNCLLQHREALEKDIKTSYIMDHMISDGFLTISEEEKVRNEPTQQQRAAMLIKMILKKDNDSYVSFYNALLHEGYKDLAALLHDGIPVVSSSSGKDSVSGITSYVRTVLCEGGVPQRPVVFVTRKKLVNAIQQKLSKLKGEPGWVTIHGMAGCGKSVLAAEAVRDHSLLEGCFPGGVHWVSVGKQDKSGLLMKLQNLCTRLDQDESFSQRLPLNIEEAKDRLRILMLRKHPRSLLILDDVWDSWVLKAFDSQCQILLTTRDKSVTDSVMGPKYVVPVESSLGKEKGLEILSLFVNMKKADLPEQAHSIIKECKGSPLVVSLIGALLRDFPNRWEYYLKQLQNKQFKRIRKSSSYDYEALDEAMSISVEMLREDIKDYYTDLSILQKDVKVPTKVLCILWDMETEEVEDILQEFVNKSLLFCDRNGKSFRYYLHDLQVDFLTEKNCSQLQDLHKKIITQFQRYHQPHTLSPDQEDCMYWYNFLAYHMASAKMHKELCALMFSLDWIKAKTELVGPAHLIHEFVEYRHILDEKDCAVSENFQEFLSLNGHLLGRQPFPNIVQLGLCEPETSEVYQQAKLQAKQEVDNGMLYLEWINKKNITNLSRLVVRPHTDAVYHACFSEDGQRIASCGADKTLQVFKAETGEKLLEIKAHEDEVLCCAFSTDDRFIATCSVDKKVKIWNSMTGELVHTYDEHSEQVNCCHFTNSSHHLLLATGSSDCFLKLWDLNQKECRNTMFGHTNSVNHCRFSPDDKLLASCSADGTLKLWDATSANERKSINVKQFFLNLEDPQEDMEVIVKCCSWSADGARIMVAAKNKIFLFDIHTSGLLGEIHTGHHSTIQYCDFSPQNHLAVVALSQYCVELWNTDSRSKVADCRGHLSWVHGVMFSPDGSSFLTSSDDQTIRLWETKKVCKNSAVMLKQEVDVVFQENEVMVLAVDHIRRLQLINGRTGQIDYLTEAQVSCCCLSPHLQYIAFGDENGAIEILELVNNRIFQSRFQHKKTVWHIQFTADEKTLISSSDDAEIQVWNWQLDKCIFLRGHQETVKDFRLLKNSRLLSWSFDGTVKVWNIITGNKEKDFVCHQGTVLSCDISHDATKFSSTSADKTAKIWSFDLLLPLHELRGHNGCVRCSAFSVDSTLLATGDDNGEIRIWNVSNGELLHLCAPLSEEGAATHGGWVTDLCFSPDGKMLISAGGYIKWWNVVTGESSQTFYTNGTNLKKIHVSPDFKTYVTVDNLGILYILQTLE
#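 Schedule: 30 min preincubation, 50 min reaction, room temperature / System: biochemical Apaf-1 apoptosome reconstitution / Medium: 20 mM HEPES pH 7.5 with CHAPS, BSA / Evaluation: Caspase-3 cleavage activity downstream of Apaf-1 activation / Detection: Caspase-3-released Rh110 fluorescence, 540 nm emission, 480 nm excitation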
# Rh110 act interf – interferes with Rh110 fluorescence, flagging false Apaf-1 activators. fluorescence interference (activity change), % at 20 µM, hits read low. 980 tested, under 10 active. Rh110 fluorescence interference, quenched caspase reaction, Ex480/Em540. shares compounds with Apaf-1 act;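 active = mean activity change at or below -40% when tested at 20 µM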
# Apaf-1 act conf – Apaf-1 (human) activation, single-dose confirmed; shares compounds with Apaf-1 act; actives 5% (n = 980); reconstituted apoptosome caspase-3 activity, DEVD-Rh110 fluorescence; hits give low values; activity change, negative = activation, % at 20 µM; AID 504617;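 active = mean activity change at or below -40%, meaning activation of 40% or more, at 20 µM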
# Apaf1 act interf – counter-screen for Apaf-1 activators: fluorescence interference, dose response | shares compounds with Apaf-1 act | fluorescence interference counterscreen, Apaf-1 activator assay | EC50, µM | 55 tested, under 10 active | AID 588592; call rule not given here
# Starred values were filed as active, the others as inactive; · = no result shown.
SMILES,Apaf-1 act,Rh110 act interf,Apaf-1 act conf,others
COc1ccc(N2C(=O)[C@@H]3[C@H](C2=O)[C@H]2c4ccccc4C=CN2[C@@H]3C(=O)Nc2ccccc2)cc1,67,·,·,
C=CCn1c(NC(=O)c2ccccc2Cl)c(C#N)c2nc3ccccc3nc21,96,·,·,
CC(=O)C1=C(C)OC2(O)c3ccccc3C(=O)C12O (stereo not given),93,·,·,
CC(C)(C)N1C(=O)Cc2c1nc(N)c1c(N)nc(N3CCCCC3CO)c(C#N)c21 (stereo not given),99,·,·,
C#CCOCCOCCOCCNc1nc(N2CCN(C(=O)CCCCCCCCCCNC(=O)[C@H]([C@@H](C)CC)n3cc(CCCCN=C(N)N)nn3)CC2)nc(N2CCN(C(=O)CCCCCCCCCCNC(=O)[C@H](CCCN=C(N)N)n3cc(C[C@@H](C)CC)nn3)CC2)n1,46,·,·,
Cc1ccc(O)c(CNc2cccc3cccnc23)c1,93,·,·,
Cc1ccc(S(=O)(=O)N2CCC(C(=O)OCC(=O)N(C)CC(=O)Nc3ccc(F)cc3)CC2)cc1C,52,·,·,
CCCCc1c(C)c(C#N)c2[nH]c3ccccc3n2c1=O,45,·,·,
CCOC(=O)C1CCCN(C2=C(NS(=O)(=O)c3ccc(Br)cc3)C(=O)c3ccccc3C2=O)C1 (stereo not given),67,·,·,Apaf1 act interf=>100
CN1c2ccccc2C(C)(C)C12C=Nc1c(cc(N3CCOCC3)c3ccccc13)O2 (stereo not given),69,·,·,
CCOC(=O)C1CCN(c2cc3c(cc2NC(=O)c2ccccc2OCC)n(C)c(=O)n3C)CC1,40,·,·,
COc1ccc(N2CCCn3c2nc2c3c(=O)n(Cc3ccc(C)cc3)c(=O)n2C)c(OC)c1,-100*,8,21,
O=C(COC(=O)c1cccc(Cl)c1)NCCN1C(=O)CSC1=O,-46*,4,3,
Cc1nc2sccn2c(=O)c1CCN1CCC(=C(c2ccc(F)cc2)c2ccc(F)cc2)CC1,42,·,·,
NS(=O)(=O)c1ccc(Cc2ncc(C(F)(F)F)cc2Cl)s1,-40*,1,8,
O=S(=O)(c1ccc2nc(-c3ccco3)c(-c3ccco3)nc2c1)N1CCOCC1,77,·,·,
C/C(=N\Nc1ccc([N+](=O)[O-])cc1)c1ccc(C#N)cc1,-44*,6,2,
CCOC(=O)c1sc(NC(=O)c2ccco2)c(C#N)c1C,-211*,-1,12,
CCOc1cc(N(CC)CC)ccc1/C=C(/C#N)c1nc2ccccc2[nH]1,-46*,-2,17,
COc1ccc(-c2nc(-c3ccccc3)nc(N3CCN(C)CC3)c2C#N)cc1,41,·,·,
CCN1CCc2c(sc(NC(=O)c3ccc(C(=O)c4ccccc4)cc3)c2C(N)=O)C1,44,·,·,
c1ccc(-c2nc(C3CCCCC3)no2)cc1,-154*,3,0,
CC1CC(=O)c2c(cc3c(-c4c(O)cc(O)c5c(O)c6c(cc45)OC(C)CC6=O)c(O)cc(O)c3c2O)O1 (stereo not given),62,·,·,
O=C(O)C1CCCN(S(=O)(=O)c2ccc(-c3ccc(=O)[nH]n3)s2)C1 (stereo not given),-350*,-5,10,
Cc1cccc(NC(=O)CC2Nc3cccc4cccc(c34)NC2=O)c1 (stereo not given),71,·,·,
SMILES,Apaf-1 act,Rh110 act interf,Apaf-1 act conf,others
COc1ccc(-n2nc(C(=O)NCC(=O)NC3CCCC(C)C3C)c3ccccc3c2=O)c(OC)c1 (stereo not given),55,·,·,
COc1ccc(S(=O)(=O)Oc2ccc3cccc(N)c3c2)cc1,88,·,·,
COc1ccc(-n2nc3ccc(N)cc3n2)cc1Cl,95,·,·,
Cc1cc(OCc2nn[nH]n2)c2c(C)c(Cc3ccccc3)c(=O)oc2c1,-45*,3,17,
CCCCOc1cc(NCc2ccccc2)c2ncn(C(C)C)c2c1,61,·,·,
COc1cc(/C=C2\C(=O)N(CCC#N)N=C2C)ccc1OCC(=O)Nc1ccccc1,93,·,·,
COc1ccc(Br)cc1CNc1ccc(O)cc1,95,·,·,
O=C1C2=C(c3ccccc31)[N+](=O)[C@@H]1CCCC[C@@H]1N2[O-],75,·,·,
C#CCOCCOCCOCCNc1nc(N2CCN(C(=O)CCCCCCCCCCNC(=O)[C@@H](CCSC)n3cc(CCO)nn3)CC2)nc(N2CCN(C(=O)CCCCCCCCCCNC(=O)[C@H]([C@@H](C)CC)n3cc(CCCCCN)nn3)CC2)n1,51,·,·,
CN1CCN(c2ccc(S(=O)(=O)N3CCCCC3)cc2NC(=O)c2ccc3ccccc3c2)CC1,-155*,4,8,
CCc1nc2ccc(C(=O)N3CCN(c4ccccc4)CC3)cc2nc1CC,-505*,4,12,
CN(c1ccccc1)c1cc(Br)nc(Br)c1,-47*,11,10,
O=C(Nc1nc(-c2ccccc2)cs1)c1ccc(N2CCOCC2)c([N+](=O)[O-])c1,-46*,-4,7,
O=C(O)c1cccc(-c2ccc(/C=c3/sc4nc5ccccc5n4c3=O)o2)c1,-195*,5,41,Apaf1 act interf=>100
COc1ccc(/C=N/Nc2cc(C)nc3ccc(Br)cc23)cc1,55,·,·,
Cn1c(=O)c2cc(NCc3ccccc3)nnc2n(C)c1=O,94,·,·,
CN(C)CCCNC(=O)C[C@H]1C[C@H](C(=O)N2CCCCC2)[C@@]2(CCc3ccccc3)c3[nH]c4cc(-c5ccco5)ccc4c3CCN2C1=O,72,·,·,
CN(Cc1ccc(F)cc1)C(=O)CNC(=O)c1cccs1,56,·,·,
CCCCCc1cc(=O)oc2c(C(CCN3CCCC(C)C3)c3ccc(OC)cc3)c(OC)cc(OC)c12 (stereo not given),66,·,·,
CN(CC(=O)Nc1ccc(Cl)c(C(F)(F)F)c1)C(=O)CC1Sc2ccccc2NC1=O (stereo not given),51,·,·,
Cc1ccc(NC2=C(N3CCCCC3)C(=O)c3ccccc3C2=O)cc1,81,·,·,
Clc1ccc2nsnc2c1NC1=NCCN1,-7,·,·,
CCOc1ccccc1CNC(=O)C1CCN(c2nnc(C)c3c(C)n(-c4ccc(C)cc4)nc23)CC1,41,·,·,
COc1ccccc1N1C(=O)N(C(C)=O)C2C1Nc1ccccc1N2C (stereo not given),83,·,·,
COc1cc(/C=C/C(=O)OCC(=O)Nc2ccc(C)cc2[N+](=O)[O-])ccc1O,-94*,-2,-37,
SMILES,Apaf-1 act,Rh110 act interf,Apaf-1 act conf,others
NC(N)=Nc1cc2ccccc2c2ccccc12,77,·,·,
CCOC(=O)C(C(=O)OCC)c1cc(Br)c2noc3c2c1C(=O)c1ccccc1-3,89,·,·,
Cc1ccc(C(=O)NCC(=O)N2CCCCCCC2)cc1,61,·,·,
COCCn1c(N)c(C(=O)OCc2ccccc2)c2nc3ccccc3nc21,94,·,·,
CCN1CCN(CCNC(=O)c2cn(C(C)c3ccccc3F)nn2)CC1 (stereo not given),-78*,8,16,
Cc1ccc(S(=O)(=O)Nc2ccc3c(c2)CC(=O)N([C@H](C)CO)C[C@@H](C)[C@H](CN(C)Cc2ccc(-c4ccccc4)cc2)O3)cc1,41,·,·,
CCCCCCCCCn1c2c(c(=N)c3c1CCC3)CCCC2,51,·,·,
CN1CCN(c2ccc(NC(=O)c3cc(S(N)(=O)=O)ccc3N3CCOCC3)cc2)CC1,40,·,·,
c1ccc2c(NCCCN3CCOCC3)c3ccccc3nc2c1,-63*,·,·,
COc1ccc(-c2cc(=O)n(-c3ccc([N+](=O)[O-])cc3)[nH]2)cc1,65,·,·,
COc1ccc(S(=O)(=O)N2CCN(c3ccc4nnc(-c5ccc(F)cc5)n4n3)CC2)cc1,51,·,·,
COc1cccc(-c2sc3ccccc3c2-c2ccc(OCCN3CCCCC3)cc2)c1,64,·,·,
COc1ccc(C(CNC(=O)c2cc3c(s2)CCC(C)C3)N2CCCC2)cc1 (stereo not given),61,·,·,
